Measurements: ChEMBL document CHEMBL3425457, “Identification of Novel ROS Inducers: Quinone Derivatives Tethered to Long Hydrocarbon Chains” (J Med Chem, 2015)
The source made the active and inactive calls. The calls are words filed in the database; no cut-off is given here.

What was measured:
Format in all cases: functional, cell-based
HCT-116 [1] = assay: Induction of apoptosis in human HCT116 cells assessed as decrease in Bcl2 level after 48 hrs by Western blot analysis
Procedure, shortened: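 Western blotting. Cells were seeded at 6 × 10⁵ per 60 mm dish overnight, then treated with a dose series at 37 °C in 5% CO2 for 48 h. RIPA lysates were BCA-quantified and 25–50 μg was resolved by SDS-PAGE onto PVDF. Membranes were blocked in TBS/T with 5% milk, probed with primary antibody overnight at 4 °C and HRP secondary at 1:2000 for 1 h, and detected by ECL.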

A549 [2] = assay: Induction of apoptosis in human A549 cells at 10 uM after 48 hrs by FACS analysis
HCT-116 [3] = assay: Induction of apoptosis in human HCT116 cells at 10 uM after 48 hrs by FACS analysis
A549 [4] = assay: Induction of ROS production in human A549 cells after 3 hrs by DHE staining-based fluorescence assay
Procedure, shortened: (§1)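 For probe imaging, A549 cells were seeded on cover glass at 1 × 10⁶ per well and grown 18–24 h. They were treated for 3 h, then stained 30 min with 10 μM DCF-DA, DHE or APF. Cells were fixed in 4% formaldehyde for 20 min, washed twice with PBS and viewed by fluorescence microscopy.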

HCT-116 [5] = assay: Induction of phosphorylation of JNK1/2 in human HCT116 cells at 1 to 10 uM after 3 hrs by Western blot analysis in presence of 10 mM NAC
Procedure, shortened: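 Cells pretreated for 2 h with 10 mM N-acetylcysteine, then given compound for 3 h. Lysates in RIPA; 25–50 μg protein analysed by SDS-PAGE/PVDF immunoblot for phospho-kinase levels. Detection used an HRP secondary (1:2000) and ECL.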

[6] = Induction of ROS production in HFF1 cells at 2 uM after 3 hrs by DCF-DA staining-based fluorescence assay relative to DMSO treated control; conditions: Homo sapiens, HFF-1
Procedure, shortened: (§2)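 HFF-1 fibroblasts were grown on cover glass at 1 × 10⁶ per well for 18–24 h and exposed to compound for 3 h. They were then stained with 10 μM DCF-DA for 30 min. Cells were fixed in 4% formaldehyde for 20 min, PBS-washed and imaged by fluorescence microscopy.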

[7] = Induction of ROS production in HFF1 cells at 10 uM after 3 hrs by DCF-DA staining-based fluorescence assay relative to DMSO treated control; conditions: Homo sapiens, HFF-1; procedure, shortened: as §2
A549 [8] = assay: Induction of ROS production in human A549 cells after 3 hrs by DCF-DA staining-based fluorescence assay; procedure, shortened: as §1
A549 [9] = assay: Increase in oxidized […] level in human A549 cells at 10 uM after 4 hrs by luminescence assay
Procedure, shortened: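 Cellular GSH and GSSG levels were measured in A549 cells after 4 h of compound treatment.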

CCCCCC/C=C\CCCCc1cc(O)cc(OC)c1O
Activity (HCT-116 [1]): Dose-dependent effect
Activity (A549 [2]): Active
Activity (HCT-116 [3]): Active
Activity (A549 [4]): Active
Activity (HCT-116 [5]): inactive

CCCCCC/C=C\CCCCCCCCCc1cc(O)cc(OC)c1O
Activity (HCT-116 [1]): Dose-dependent effect
Activity [6]: inactive
Activity [7]: inactive
Activity (A549 [8]): Active
Activity (A549 [4]): Active
Activity (A549 [9]): Active
Activity (HCT-116 [5]): inactive
